ChEMBL document CHEMBL1143004, “Structure-activity relationship among purpurinimides and bacteriopurpurinimides: trifluoromethyl substituent enhanced the photosensitizing efficacy” (J Med Chem, 2007)

Assays:
[1] = Ratio of drug level in tumor to skin of C3H mouse bearing RIF tumors after 24 hrs by IRS; format: ADME; settings: in vivo
Outline: (§1)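 In vivo reflectance spectroscopy in female C3H/RIF or BALB/c/colon-26 mice. Baseline spectrum recorded via fiber bundles on tumor plus overlying skin and on normal skin. Drug 2.5–5.0 µmol/kg i.v. by tail vein, then spectra recorded up to 2 days. Post- to pre-injection spectral ratio compared in tumor versus skin. n = 3.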

[2] = Photosensitizing efficacy in C3H mouse bearing RIF tumors measured as tumor free at 0.4 umol/kg and light dose 135 J/cm2 after 60 days; format: functional
Outline: (§2)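 Female C3H mice given s.c. RIF cells (3 × 10⁵) or female BALB/c mice given colon-26 cells (1 × 10⁶), both on right posterior shoulder. Drug in 1% Tween 80/HBSS given i.v. the day before light, hair depilated. At 24 h p.i., restrained unanaesthetized mice (10/group) got a 1 cm² argon-pumped dye laser spot, 135 J/cm² at 75 mW/cm². Tumor volume L·W²/2; cure = no palpable tumor.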

[3] = Ratio of drug level in tumor to skin of Balb/C mouse implanted with colon26 tumor after 24 hrs by IRS; format: ADME; settings: in vivo; outline: as §1
[4] = Photosensitizing efficacy in C3H mouse bearing RIF tumors measured as tumor free at 0.7 umol/kg and light dose 135 J/cm2 after 90 days; format: functional; outline: as §2
Colon 26 = test: Photosensitizing efficacy in Balb/C mouse implanted with colon26 tumors measured as tumor free at 0.7 umol/kg and light dose 135 J/cm2 after 90 days; format: functional; outline: as §2
RIF = test: Photosensitizing efficacy in RIF cells after 48 hrs by MTT assay in presence of light; format: functional, cell-based
Outline: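 RIF cells, 5 × 10³/well, seeded in α-MEM with 10% FCS. Next day drug added at 1.25–20 µM (formulated in 1% Tween 80/5% dextrose, diluted in medium), 24 h dark at 37 °C. Medium replaced, then 708 nm (purpurinimides) or 791 nm (bacteriopurpurinimides) at 3.2 mW/cm², 0.5–20 J/cm². After 48 h dark, MTT 4 h, DMSO, A560. Survival relative to dark and light controls; four wells per point, SD from three experiments.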

Row | SMILES | Ratio [1] | further results
1 | CCCCCCCOC(C)c1c(C)c2cc3nc(c4c5[nH]c(cc6nc(cc1[nH]2)C(C)=C6CC)c(C)c5C(=O)N(Cc1cc(C(F)(F)F)cc(C(F)(F)F)c1)C4=O)[C@@H](CCC(=O)OC)[C@@H]3C (stereo partly drawn) | 1.97 | –
2 | CCCCCCCCCCCCOC(C)c1c(C)c2cc3nc(c4c5[nH]c(cc6nc(cc1[nH]2)C(C)=C6CC)c(C)c5C(=O)N(Cc1cc(C(F)(F)F)cc(C(F)(F)F)c1)C4=O)[C@@H](CCC(=O)OC)[C@@H]3C (stereo partly drawn) | 1.82 | Activity [2]: 50%
3 | CCCCOC(C)c1c(C)c2cc3nc(c4c5[nH]c(cc6nc(cc1[nH]2)C(C)=C6CC)c(C)c5C(=O)N(Cc1cc(C(F)(F)F)cc(C(F)(F)F)c1)C4=O)[C@@H](CCC(=O)Nc1ccc(CC(CN(CCN(CC(=O)O)CC(=O)O)CC(=O)O)N(CC(=O)O)CC(=O)O)cc1)[C@@H]3C (stereo partly drawn) | 3.68 | Ratio [3]: 5.06; Activity [4]: 70%; Activity (Colon 26): 70%
4 | CCC1=C(C)c2cc3[nH]c(cc4nc(c5c6[nH]c(cc1n2)c(C)c6C(=O)N(Cc1cc(C(F)(F)F)cc(C(F)(F)F)c1)C5=O)[C@@H](CCC(=O)OC)[C@@H]4C)c(C)c3C(C)OC (stereo partly drawn) | 2.48 | –

More lines, main results first:

Row | Ratio [1] | SMILES | further results
5 | 8.89 | CCCCCCCCCCCCOC(C)c1c(C)c2cc3nc(c4c5[nH]c(cc6nc(cc1[nH]2)[C@@H](C)[C@@H]6CC)c(C)c5C(=O)N(Cc1cc(C(F)(F)F)cc(C(F)(F)F)c1)C4=O)[C@@H](CCC(=O)OC)[C@@H]3C (stereo partly drawn) | Activity [2]: 60%
6 | 4.76 | CCCCOC(C)c1c(C)c2cc3nc(c4c5[nH]c(cc6nc(cc1[nH]2)C(C)=C6CC)c(C)c5C(=O)N(Cc1cc(C(F)(F)F)cc(C(F)(F)F)c1)C4=O)[C@@H](CCC(=O)OC)[C@@H]3C (stereo partly drawn) | Activity (RIF): Dose-dependent effect; Ratio [3]: 3.38; Activity [4]: 30%; Activity (Colon 26): 30%
7 | 6.87 | CCCCCCCOC(C)c1c(C)c2cc3nc(c4c5[nH]c(cc6nc(cc1[nH]2)[C@@H](C)[C@@H]6CC)c(C)c5C(=O)N(Cc1cc(C(F)(F)F)cc(C(F)(F)F)c1)C4=O)[C@@H](CCC(=O)OC)[C@@H]3C (stereo partly drawn) | –
8 | 1.91 | CC[C@@H]1c2cc3[nH]c4c(c5nc(cc6[nH]c(cc(n2)[C@H]1C)c(C(C)OC)c6C)[C@@H](C)[C@@H]5CCC(=O)OC)C(=O)N(Cc1cc(C(F)(F)F)cc(C(F)(F)F)c1)C(=O)c4c3C (stereo partly drawn) | –
9 | 5.3 | CCCCOC(C)c1c(C)c2cc3nc(c4c5[nH]c(cc6nc(cc1[nH]2)[C@@H](C)[C@@H]6CC)c(C)c5C(=O)N(Cc1cc(C(F)(F)F)cc(C(F)(F)F)c1)C4=O)[C@@H](CCC(=O)OC)[C@@H]3C (stereo partly drawn) | –
